VLA-4 inh: inhibition in a human VLA-4 binding assay | AID 2557 | 0.2% of 330,000 active | VLA-4 expressing cells, ligand binding flow cytometry | inhibition, % (about 7 µM as worked out from the volumes in the protocol) | P13612; in the data active means inhibition above about 50%
Rce1 inhib: yeast Ras-converting enzyme inhibition. Q03530. yeast membranes, quenched prenylated peptide cleavage fluorescence. calls only. 0.27% of 290,000 active. AID 2563;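 active means fall in fluorescence gain of 50% or more versus controls, with final raw signal at or below 3038400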
TAAR1 ag: agonists of human TAAR1; AID 624467; activation, % at 3 µM; CHO RD-HGA16 TAAR1, Fluo-8 calcium fluorescence; vehicle wells 0%, saturating PEA agonist 100%; 0.99% of 360,000 active;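 active means activation above the mean activation of all test compounds in the run plus 3 SD, cut at about 38% in these data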
Target sequence (Q96RJ0 whole entry, looked up): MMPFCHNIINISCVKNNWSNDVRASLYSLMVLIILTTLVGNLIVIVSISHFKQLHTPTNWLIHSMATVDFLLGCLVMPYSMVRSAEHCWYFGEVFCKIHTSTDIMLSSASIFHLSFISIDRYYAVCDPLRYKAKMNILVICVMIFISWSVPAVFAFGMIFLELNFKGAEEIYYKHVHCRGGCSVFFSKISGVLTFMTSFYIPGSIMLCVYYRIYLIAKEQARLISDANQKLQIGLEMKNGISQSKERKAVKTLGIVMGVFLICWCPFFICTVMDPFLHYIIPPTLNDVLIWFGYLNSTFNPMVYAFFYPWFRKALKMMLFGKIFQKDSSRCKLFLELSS
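System: CHO-derived RD-HGA16 cells with stable Gα16 and human TAAR1 / Times: 17-24 h plating, Fluo-8 75 min 37 °C, 30 min RT / Technique: calcium-sensitive Fluo-8 signal, excitation 470-495, emission 515-575 nm / Measure: % activation relative to PEA EC100 response / Benchmarks: DMSO and PEA EC100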
TAAR1 antagonist: human TAAR1 antagonism; Q96RJ0; CHO RD-HGA16 TAAR1, Fluo-8 calcium fluorescence, antagonist; inhibition, % at 3 µM; 1.5% of 360,000 active;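 active means inhibition above a per-plate cutoff, the mean inhibition of test compounds on that plate plus 3 SD, cut at about 49% in these data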
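Material: CHO RD-HGA16 cells bearing hTAAR1; compound dosing: one-point dosing, 3 µM nominal final; schedule: dye loading 75 min at 37 °C, then 30 min room temperature; measured by: calcium fluorescence with Fluo-8; control set: vehicle and agonist controls; replication: n of 1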
Platelet DG rel: modulates dense granule release in human platelets. inhibition, %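 (compounds screened at 7.5 µM in platelet-rich plasma)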. 0.22% of 300,000 active. AID 1663. human platelet-rich plasma, SFLLRN dense granule ATP release, luminescence;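 active means mean replicate score, as percent of positive control, at or above 50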
Each line names hits and unclear results; the compound was inactive in the other large screens. An excerpt weighted towards active compounds, which were near 2.6% of everything screened.

O=C(CCCC(=O)c1ccccc1)NCCc1ccccc1F	TAAR1 ag 40.4, TAAR1 antagonist 73.3
COc1ccc(C(=O)Nc2ccc3[nH]ccc3c2)cc1OC	none
Cc1cc(-c2nnc3n2N=C(c2ccc(-c4ccccc4)cc2)CS3)n[nH]1	TAAR1 ag 45
CN1c2ccccc2-c2ccccc2S1(=O)=O	none (no result: VLA-4 inh, Rce1 inhib, Platelet DG rel)
CC(=O)NNC(=S)NC(=O)c1ccc(C)cc1	none
Cc1ccc(S(=O)(=O)NC(=O)C2(C)CCN2C(=O)Cc2cccs2)cc1 (centres undefined)	none (no result: VLA-4 inh, Rce1 inhib, Platelet DG rel)
O=C(NCCc1ccccc1F)c1cccc2cccnc12	TAAR1 ag 66
O=C1[C@H](Cc2ccccc2)NCCCC[C@H](c2ccc(Cl)cc2)N1Cc1ccccc1	none (no result: VLA-4 inh, Rce1 inhib, Platelet DG rel)
COc1ccc(N2CCN(C(=O)c3cc(-c4cccs4)nc4ccccc34)CC2)cc1	Rce1 inhib active
CC1C(=O)N(Cc2cn(CCC3OCCCO3)nn2)CCS(=O)(=O)N1Cc1ccc(-c2ccc(Cl)c(Cl)c2)cc1 (centres undefined)	TAAR1 antagonist 69.1 (no result: VLA-4 inh, Rce1 inhib, Platelet DG rel)
N=C1/C(=C\c2coc3ccc(O)cc3c2=O)C(=O)N=C2SC=CN12	TAAR1 ag 48.2
Cc1ccc(Cn2nnc(C(=O)Nc3cc(C)ccc3C)c2N)cc1	TAAR1 ag 48
C[C@H](CO)N1C[C@H](C)[C@@H](CN(C)Cc2ccc(C(=O)Nc3ccccc3N)cc2)Oc2c(NC(=O)C3CCCCC3)cccc2C1=O	none (no result: Rce1 inhib, Platelet DG rel)
Cc1ccccc1NS(=O)(=O)c1ccc(S(=O)(=O)N2CCCC2)cc1	none (no result: VLA-4 inh, Rce1 inhib, Platelet DG rel)
CN(c1ccccc1)S(=O)(=O)c1ccc(Cl)c(C(=O)OCC(=O)c2c(N)n(C)c(=O)n(C)c2=O)c1	TAAR1 antagonist 61 (no result: VLA-4 inh, Rce1 inhib, Platelet DG rel)
CN1C(=O)CSC1=S	none
O=C(C[C@@H]1C[C@H]2c3cc(NC(=O)Nc4ccccc4F)ccc3O[C@H]2[C@H](CO)O1)NCC(F)(F)F	none (no result: VLA-4 inh, Rce1 inhib, Platelet DG rel)
O=C(c1cnc(N2CCN(c3ncccn3)CC2)c2ccccc12)N1CCN(c2ccccn2)CC1	TAAR1 antagonist 61 (no result: Platelet DG rel)
O=C(NCc1ccccc1Cl)c1ccc(Cn2cc(C(F)(F)F)ccc2=O)cc1	none
CCC(C(=O)NCCCN1CCN(C)CC1)n1nc(C)n2c(cc3occc32)c1=O (centres undefined)	none
O=C(c1cn(-c2ccccc2)nc1-c1cccs1)N1CCN(c2ccccc2)CC1	Rce1 inhib active (no result: TAAR1 ag, TAAR1 antagonist)
CN(C(=O)c1cn(C)c2ccccc12)c1ccc(Oc2cccnc2)cc1	none (no result: VLA-4 inh, Rce1 inhib, Platelet DG rel)
COC(=O)c1ccc(CN2C(=O)C(C)N(C(=O)c3c(F)cccc3F)c3ccccc32)cc1 (centres undefined)	TAAR1 ag 42, TAAR1 antagonist 83
COC(=O)C(C#N)c1nc2ccccc2nc1N1CCN(Cc2ccc3c(c2)OCO3)CC1 (centres undefined)	Platelet DG rel 56 (no result: TAAR1 ag, TAAR1 antagonist)
O=C(Nc1nc(-c2ccccc2)cs1)c1ccc2c(=O)n3c(nc2c1)CCCCC3	TAAR1 antagonist 59
CN(C)/C=N/c1nc2nccc(-c3cccc(Cl)c3)n2n1	none (no result: Rce1 inhib)
COC(=O)C1=C(C)N(Cc2cccc(C(F)(F)F)c2)C(=NCc2cc(OC)c(OC)c(OC)c2)NC1c1cccc(C(F)(F)F)c1 (centres undefined)	none (no result: VLA-4 inh, Rce1 inhib, Platelet DG rel)
COc1ccc(C(=O)Nc2ccc(N3CCOCC3)cc2)cc1OC	Platelet DG rel 66
O=C(O)CCCCCCC1C(=O)NC(=O)N1CCC(O)C1CCCCC1 (centres undefined)	Platelet DG rel 88
COc1cc2c(cc1OC)-c1cc(NC3CCCCC3)nc(=O)n1CC2	Platelet DG rel 65
COC(=O)c1ccccc1-c1ccc(/C=N/NC(=O)c2cc3ccccc3o2)o1	TAAR1 antagonist 55
Fc1ccc(/C=C2\CCCC3=C2Nc2ncnn2C3c2ccc(F)cc2)cc1 (centres undefined)	TAAR1 antagonist 65 (no result: Rce1 inhib)
COCc1[nH]nc2c1C(c1ccc(F)cc1)NC2=O (centres undefined)	none (no result: VLA-4 inh, Rce1 inhib, Platelet DG rel)
COc1ccc(N(C)S(=O)(=O)c2cccc(C(=O)OCC(=O)c3c(N)n(C)c(=O)n(C)c3=O)c2)cc1	TAAR1 antagonist 73 (no result: Rce1 inhib, Platelet DG rel)
Cc1cccc(C)c1NC(=O)C1C(c2ccc3c(c2)OCO3)=Nc2ccccc2N1C(=O)c1ccccn1 (centres undefined)	none (no result: VLA-4 inh, Rce1 inhib, Platelet DG rel)
O=C(Cc1ccccc1[N+](=O)[O-])NCC(O)c1ccc2c(c1)OCO2 (centres undefined)	none (no result: VLA-4 inh, Rce1 inhib, Platelet DG rel)
Cc1ccc(NC(=O)CCCNC(=O)c2ccc(Cl)cc2)c(O)c1	none
Cc1nc(N2CCN(c3ccccn3)CC2)c2c(C)c(C(=O)Nc3ccccc3F)sc2n1	none
Cc1ccc(S(=O)(=O)CCC(=O)Nc2cc(Cl)ccc2-n2cncn2)cc1	none
CN1CCN(c2ccc(NC(=O)c3ccc(Oc4ccccc4)cc3)cc2)CC1	TAAR1 ag 38
O=[N+]([O-])c1ccc(O)c(CNCc2ccccc2)c1	none (no result: VLA-4 inh, Rce1 inhib, Platelet DG rel)

Screening results: PubChem BioAssay, several laboratories
